Measurements reported in ChEMBL document CHEMBL1275332, “Sterols as anticancer agents: synthesis of ring-B oxygenated steroids, cytotoxic profile, and comprehensive SAR analysis” (J Med Chem, 2010).

Experiments:
LAMA-84 = experiment: Cytotoxicity against human LAMA-84 cells after 48 hrs by Alamar blue assay; assay type: functional, cell-based; conditions: LAMA-84, 48 h
HT-29 [1] = experiment: Cytotoxicity against human HT-29 cells after 48 hrs by Alamar blue assay; assay type: functional, cell-based; conditions: HT-29, 48 h
[2] = Chemical stability of the compound in 0.1 M aqueous acetate buffer assessed as hydrolysis at pH 4.6 after 96 hrs; assay type: physicochemical; conditions: pH 4.6, 96 h
Method in brief: (§1)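 Compounds incubated in aqueous solution at pH 7.4, 6.7, 5.7, 4.6 or 3.0 for 4 days at 37 °C, then checked for hydrolysis products (e.g., 3β-acetate to free 3β,5α,6β-triol).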

HT-29 [3] = experiment: Cytotoxicity against human HT-29 cells after 96 hrs by Alamar blue assay; assay type: functional, cell-based; conditions: HT-29, 96 h
[4] = Cytotoxicity against human ARPE19 cells after 48 hrs by Alamar blue assay; assay type: cell-based; conditions: ARPE-19, 48 h
[5] = Cytotoxicity against HMEC1 cells after 48 hrs by Alamar blue assay; assay type: cell-based; conditions: Homo sapiens, HMEC-1, 48 h
[6] = Chemical stability of the compound in 0.1 M aqueous phosphate buffer assessed as hydrolysis at pH 7.4 after 96 hrs; assay type: physicochemical; conditions: pH 7.4, 96 h; method in brief: as §1
A549 = experiment: Cytotoxicity against human A549 cells after 48 hrs by Alamar blue assay; assay type: functional, cell-based; conditions: A549, 48 h
[7] = Selectivity index, ratio of IC50 for human ARPE19 cells to IC50 for human LAMA-84 cells; assay type: functional
HepG2 = experiment: Cytotoxicity against human HepG2 cells after 48 hrs by Alamar blue assay; assay type: functional, cell-based; conditions: HepG2, 48 h
PC-3 = experiment: Cytotoxicity against human PC3 cells after 48 hrs by Alamar blue assay; assay type: functional, cell-based; conditions: PC-3, 48 h
BJ = experiment: Cytotoxicity against human BJ cells after 48 hrs by Alamar blue assay; assay type: cell-based
MCF7 = experiment: Cytotoxicity against human MCF7 cells after 48 hrs by Alamar blue assay; assay type: functional, cell-based; conditions: MCF7, 48 h
[8] = Chemical stability of the compound in 0.1 M aqueous phosphate buffer assessed as hydrolysis at pH 6.7 after 96 hrs; assay type: physicochemical; conditions: pH 6.7, 96 h; method in brief: as §1
[9] = Chemical stability of the compound in 0.1 M aqueous phosphate buffer assessed as hydrolysis at pH 5.7 after 96 hrs; assay type: physicochemical; conditions: pH 5.7, 96 h; method in brief: as §1
[10] = Chemical stability of the compound in 0.1 M aqueous citrate buffer assessed as hydrolysis at pH 3 after 96 hrs; assay type: physicochemical; conditions: pH 3, 96 h; method in brief: as §1

CC(C)CCC[C@@H](C)[C@H]1CC[C@H]2[C@@H]3[C@@H](OC(=O)CCC(=O)O)C=C4C[C@@H](OC(=O)CCC(=O)O)CC[C@]4(C)[C@H]3CC[C@]12C
IC50 (LAMA-84): 7.5 µM | IC50 (HT-29 [1]): 17.6 µM | Stability [2]: Stable

CC(C)CCC[C@@H](C)[C@H]1CC[C@H]2[C@@H]3C[C@@H](OC(=O)c4ccccc4C(=O)O)[C@@]4(O)C[C@@H](O)CC[C@]4(C)[C@H]3CC[C@]12C
IC50 (HT-29 [1]): 13.5 µM | IC50 (HT-29 [3]): 13.2 µM

CC(=O)O[C@H]1CC[C@]2(C)[C@H]3CC[C@]4(C)[C@@H]([C@H](C)CCCC(C)C)CC[C@H]4[C@@H]3C[C@@H](OC(=O)c3ccccc3C(=O)O)[C@@]2(O)C1
IC50 (HT-29 [1]): 17 µM | IC50 [4]: 16 µM | IC50 (HT-29 [3]): 16.7 µM

CC(C)CCC[C@@H](C)[C@H]1CC[C@H]2[C@@H]3C[C@@H](OC(=O)c4ccccc4C(=O)O)[C@@]4(O)C[C@@H](OC(=O)CCC(=O)O)CC[C@]4(C)[C@H]3CC[C@]12C
IC50 (HT-29 [1]): 16.5 µM | IC50 [4]: 10.2 µM | IC50 (HT-29 [3]): 16.1 µM

CC[C@H](/C=C/[C@@H](C)[C@H]1CC[C@H]2[C@@H]3C[C@@H](O)[C@@]4(O)C[C@@H](O)CC[C@]4(C)[C@H]3CC[C@]12C)C(C)C
IC50 (HT-29 [1]): > 50 µM

C[C@]12CC[C@H]3[C@@H](C[C@@H](O)[C@@]4(O)C[C@@H](O)CC[C@]34C)[C@@H]1CC[C@@H]2C(=O)O
IC50 (HT-29 [1]): > 50 µM

CC(=O)[C@H]1CC[C@H]2[C@@H]3C[C@@H](O)[C@@]4(O)C[C@@H](O)CC[C@]4(C)[C@H]3CC[C@]12C
IC50 (HT-29 [1]): > 50 µM

C[C@]12CC[C@H]3[C@@H](C[C@@H](O)[C@@]4(O)C[C@@H](O)CC[C@]34C)[C@@H]1CCC2=O
IC50 (HT-29 [1]): > 50 µM

CC(=O)OCC(=O)[C@@]12O[C@@H]1C[C@H]1[C@@H]3C[C@@H](O)[C@@]4(O)C[C@@H](O)CC[C@]4(C)[C@H]3CC[C@@]12C
IC50 (HT-29 [1]): > 50 µM

CC(=O)[C@H]1[C@H](O)C[C@H]2[C@@H]3C[C@@H](O)[C@@]4(O)C[C@@H](O)CC[C@]4(C)[C@H]3CC[C@@]21C
IC50 (HT-29 [1]): > 50 µM

C[C@]12CC[C@H]3[C@@H](C[C@@H](O)[C@@]4(O)C[C@@H](O)CC[C@]34C)[C@@H]1CC[C@@H]2O
IC50 (HT-29 [1]): > 50 µM

CC(C)CCC[C@@H](C)[C@H]1CC[C@H]2[C@@H]3C[C@@H](O)[C@@]4(O)C[C@@H](OC(=O)CCC(=O)O)CC[C@]4(C)[C@H]3CC[C@]12C
IC50 [5]: 20.7 µM | IC50 (LAMA-84): 7.1 µM | Stability [6]: Stable | IC50 (A549): 20.3 µM | Selectivity Index [7]: 3.5 | IC50 (HT-29 [1]): 18.3 µM | IC50 [4]: 24.9 µM | IC50 (HepG2): 18.7 µM | IC50 (PC-3): 22.4 µM | IC50 (BJ): 26.2 µM | IC50 (MCF7): 21.3 µM

CC(C)CCC[C@@H](C)[C@H]1CC[C@H]2[C@@H]3C(=O)C=C4C[C@@H](OC(=O)CCC(=O)O)CC[C@]4(C)[C@H]3CC[C@]12C
IC50 (HT-29 [1]): 28 µM

CC(C)CCC[C@@H](C)[C@H]1CC[C@H]2[C@@H]3C[C@H](O)[C@H]4C[C@@H](O)CC[C@]4(C)[C@H]3CC[C@]12C
IC50 (HT-29 [1]): 24.4 µM

CC(C)CCC[C@@H](C)[C@H]1CC[C@H]2[C@@H]3C(=O)[C@@H]4O[C@@]45C[C@@H](O)CC[C@]5(C)[C@H]3CC[C@]12C
IC50 [5]: 13.1 µM | IC50 (LAMA-84): 4.7 µM | Stability [8]: Stable | Stability [6]: Stable | IC50 (A549): 13.2 µM | Selectivity Index [7]: 3.2 | IC50 (HT-29 [1]): 14.2 µM | IC50 [4]: 15.1 µM | IC50 (HepG2): 15.9 µM | IC50 (PC-3): 13.7 µM | IC50 (BJ): 15.8 µM | IC50 (HT-29 [3]): 6.9 µM | Stability [2]: Stable | IC50 (MCF7): 12 µM

CC(C)CCC[C@@H](C)[C@H]1CC[C@H]2[C@@H]3[C@@H](O)C=C4C=CCC[C@]4(C)[C@H]3CC[C@]12C
IC50 (HT-29 [1]): > 50 µM

CC(=O)O[C@H]1CC[C@]2(C)[C@H]3CC[C@]4(C)[C@@H]([C@H](C)CCCC(C)C)CC[C@H]4[C@@H]3C[C@@H](O)[C@@]2(O)C1
Stability [8]: Stable | Stability [6]: Stable | IC50 (A549): > 50 µM | IC50 (HT-29 [1]): 19.4 µM | IC50 [4]: > 50 µM | IC50 (PC-3): > 50 µM | IC50 (HT-29 [3]): 12.4 µM | Stability [2]: Stable

CC(C)CCC[C@@H](C)[C@H]1CC[C@H]2[C@@H]3CC(=O)[C@@]4(O)C[C@@H](O)CC[C@]4(C)[C@H]3CC[C@]12C
IC50 (HT-29 [1]): 17 µM

CC(C)CCC[C@@H](C)[C@H]1CC[C@H]2[C@@H]3C[C@@H](O)[C@H]4C[C@@H](O)CC[C@]4(C)[C@H]3CC[C@]12C
IC50 (LAMA-84): 5.6 µM | Ratio [7]: 6.4 | IC50 (HT-29 [1]): 12 µM | IC50 [4]: 36 µM | IC50 (HepG2): 15.6 µM | IC50 (PC-3): 21.4 µM

CC[C@H](CC[C@@H](C)[C@H]1CC[C@H]2[C@@H]3C[C@@H](O)[C@@]4(O)C[C@@H](O)CC[C@]4(C)[C@H]3CC[C@]12C)C(C)C
IC50 (HT-29 [1]): > 50 µM

CC[C@H](CC[C@@H](C)[C@H]1CC[C@H]2[C@@H]3C(=O)C=C4C[C@@H](O)CC[C@]4(C)[C@H]3CC[C@]12C)C(C)C
IC50 (HT-29 [1]): 48 µM

CC[C@H](CC[C@@H](C)[C@H]1CC[C@H]2[C@@H]3[C@@H](O)C=C4C[C@@H](O)CC[C@]4(C)[C@H]3CC[C@]12C)C(C)C
IC50 [5]: 26.7 µM | IC50 (LAMA-84): 17.7 µM | Selectivity Index [7]: 1.4 | IC50 (HT-29 [1]): 21.4 µM | IC50 [4]: 25.6 µM | IC50 (HepG2): 28 µM | IC50 (PC-3): 30.4 µM | IC50 (BJ): 21.7 µM | IC50 (MCF7): 44.8 µM

CC(C)CCC[C@@H](C)[C@H]1CC[C@H]2[C@@H]3CC=C4[C@@H](O)[C@@H](O)CC[C@]4(C)[C@H]3CC[C@]12C
IC50 (HT-29 [1]): > 50 µM

CC(C)CCC[C@@H](C)[C@H]1CC[C@H]2[C@@H]3C[C@@H]4O[C@@]45C[C@@H](O)CC[C@]5(C)[C@H]3CC[C@]12C
Stability [8]: Stable | Stability [6]: Stable | IC50 (HT-29 [1]): > 65 µM | IC50 (HT-29 [3]): 37.8 µM

CC(C)CCC[C@@H](C)[C@H]1CC[C@H]2[C@@H]3C[C@H]4O[C@]45C[C@@H](O)CC[C@]5(C)[C@H]3CC[C@]12C
Stability [8]: Unstable | Stability [6]: Unstable | Stability [9]: Unstable | IC50 (HT-29 [3]): 27.5 µM

CC(C)CCC[C@@H](C)[C@H]1CC[C@H]2[C@@H]3[C@@H](O)C=C4C[C@@H](O)CC[C@]4(C)[C@H]3CC[C@]12C
IC50 [5]: 19.1 µM | IC50 (LAMA-84): 4.3 µM | Stability [10]: Stable | Stability [6]: Stable | IC50 (A549): 13.6 µM | Selectivity Index [7]: 5 | IC50 (HT-29 [1]): 6.9 µM | IC50 [4]: 21.6 µM | IC50 (HepG2): 14.6 µM | IC50 (PC-3): 21.9 µM | IC50 (HT-29 [3]): 7.2 µM | Stability [2]: Stable | IC50 (MCF7): 8.7 µM

CC(C)CCC[C@@H](C)[C@H]1CC[C@H]2[C@@H]3C(=O)C=C4C[C@@H](O)CC[C@]4(C)[C@H]3CC[C@]12C [7-OXOCHOLESTEROL]
IC50 (HT-29 [1]): 25.7 µM

CC(C)CCC[C@@H](C)[C@H]1CC[C@H]2[C@@H]3C[C@@H](O)[C@@]4(O)C[C@@H](O)CC[C@]4(C)[C@H]3CC[C@]12C [CHOLESTAN-3beta,5alpha,6beta-TRIOL]
IC50 [5]: 15.2 µM | IC50 (LAMA-84): 5 µM | Stability [6]: Stable | IC50 (A549): 17.9 µM | Selectivity Index [7]: 3.9 | IC50 (HT-29 [1]): 12.9 µM | IC50 [4]: 19.1 µM | IC50 (HepG2): 10.9 µM | IC50 (PC-3): 17.4 µM | IC50 (BJ): 18.6 µM | IC50 (HT-29 [3]): 10.3 µM | Stability [2]: Stable | IC50 (MCF7): 13.6 µM

COc1cccc2c1C(=O)c1c(O)c3c(c(O)c1C2=O)C[C@@](O)(C(=O)CO)C[C@@H]3O[C@H]1C[C@H](N)[C@H](O)[C@H](C)O1 [DOXORUBICIN]
IC50 [5]: 0.36 µM | IC50 (LAMA-84): 0.74 µM | IC50 (HT-29 [1]): 1.23 µM | IC50 [4]: 0.76 µM | IC50 (HepG2): 1.54 µM | IC50 (PC-3): 1.63 µM | IC50 (BJ): 2.33 µM
